Measured values: ChEMBL document CHEMBL1137353, “6-(4-chlorophenyl)-3-substituted-thieno[3,2-d]pyrimidin-4(3H)-one-based melanin-concentrating hormone receptor 1 antagonist” (J Med Chem, 2006)

Columns and labels:
[1] = molecular target: Melanin-concentrating hormone receptor 1 (Homo sapiens, UniProt Q99705); test: Antagonist activity against human MCH1 receptor stably-expressed in CHO cells by Gal4/Elk1-Luc reporter assay; type: functional, cell-based
Procedure, shortened: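 Human MCHR1 antagonism read out in CHO cells carrying a Gal4/Elk1 luciferase reporter. IC50 values are averages of 2-3 experiments.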

[2] = Volume of distribution in rat at 3 mg/kg, iv and 10 mg/kg, po; type: ADME, organism-based; conditions: in vivo, read-out: Vss
Procedure, shortened: (§1)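 Rat PK. Dosed in 20% DMSO/21% Solutol in 10 mM MSA (final concentration), n = 2. IV dose 3 mg/kg, PO dose 10 mg/kg. Plasma drug levels measured by LC-MS/MS. Half-life taken from the IV dosing.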

[3] = Half life in rat at 3 mg/kg, iv; type: ADME, organism-based; set-up: dose 3 mg/kg, route intravenous; conditions: in vivo; procedure, shortened: as §1
[4] = Total clearance in rat at 3 mg/kg, iv and 10 mg/kg, po; type: ADME, organism-based; conditions: in vivo; procedure, shortened: as §1
[5] = Oral bioavailability in rat at 3 mg/kg, iv and 10 mg/kg, po; type: ADME, organism-based; conditions: in vivo; procedure, shortened: as §1
[6] = Dissociation constant, pKa of the compound; type: physicochemical
[7] = system: Mus musculus; test: Reduction in body weight of DIO AKR/J mouse relative to control at 10 mg/kg/day, po after 21 days; type: functional; set-up: scale not given: the % may be the effect or the level left
Procedure, shortened: (§2)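 Diet-induced obese AKR/J mice on a high-fat diet (58% kcal fat). Oral dosing once daily for 21 days. Weight change expressed as percentage of pretreatment body weight for each group. Vehicle group and rimonabant (CB1 inverse agonist) used as controls. Mean ± SEM.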

[8] = system: Mus musculus; test: Reduction in body weight of DIO AKR/J mouse relative to control at 1 mg/kg/day, po after 21 days; type: functional; set-up: scale not given: the % may be the effect or the level left; procedure, shortened: as §2
[9] = system: Mus musculus; test: Reduction in body weight of DIO AKR/J mouse relative to control at 3 mg/kg/day, po after 21 days; type: functional; set-up: scale not given: the % may be the effect or the level left; procedure, shortened: as §2

Sequence of Melanin-concentrating hormone receptor 1 (Q99705 whole entry, the tested form may be a part): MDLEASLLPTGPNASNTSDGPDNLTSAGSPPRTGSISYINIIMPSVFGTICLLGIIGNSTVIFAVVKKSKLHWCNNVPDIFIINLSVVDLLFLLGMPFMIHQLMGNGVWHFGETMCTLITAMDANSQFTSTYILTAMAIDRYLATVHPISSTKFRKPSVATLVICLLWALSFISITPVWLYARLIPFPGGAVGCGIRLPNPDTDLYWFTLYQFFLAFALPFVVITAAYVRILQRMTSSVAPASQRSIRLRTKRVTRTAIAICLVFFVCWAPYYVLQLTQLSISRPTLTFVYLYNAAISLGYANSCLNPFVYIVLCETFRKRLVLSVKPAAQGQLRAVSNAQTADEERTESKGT

`O=c1c2sc(-c3ccc(Cl)cc3)cc2ncn1-c1ccc2c(c1)CCC(CN1CCCCC1)C2` (stereo not given) showed an IC50 [1] of 3.1 nM.

With `O=c1c2sc(-c3ccc(Cl)cc3)cc2ncn1-c1ccc2cc(CN3CCCCC3)ccc2c1` the IC50 [1] was 0.39 nM.

For `O=C(NCCCN1CCCC1)c1ccc2cc(-n3cnc4cc(-c5ccc(Cl)cc5)sc4c3=O)ccc2c1`, the IC50 [1] was 1410 nM.

Work on `CN(C)CC1CCc2cc(-n3cnc4cc(-c5ccc(Cl)cc5)sc4c3=O)ccc2C1` (stereo not given) yielded an IC50 [1] of 1.1 nM.

`O=c1c2sc(-c3ccc(Cl)cc3)cc2ncn1-c1ccc2c(c1)CCC(CN1CCCC1)C2` (stereo not given) showed an IC50 [1] of 1.3 nM.

Work on `CN(C)Cc1cc2cc(-n3cnc4cc(-c5ccc(Cl)cc5)sc4c3=O)ccc2s1` yielded an IC50 [1] of 1.3 nM.

For `O=C(NCCN1CCCC1)c1ccc2cc(-n3cnc4cc(-c5ccc(Cl)cc5)sc4c3=O)ccc2c1`, the IC50 [1] was 5 nM.

`O=C(c1ccc2cc(-n3cnc4cc(-c5ccc(Cl)cc5)sc4c3=O)ccc2c1)N1CCCC1` gave an IC50 [1] of over 10000 nM.

`O=c1c2sc(-c3ccc(Cl)cc3)cc2ncn1-c1ccc2oc(CN3CCCC3)cc2c1` showed a Vd [2] of 8.5 L/kg, an IC50 [1] of 1.1 nM and a half-life [3] of 1.6 h. The clearance [4] was 115 mL/min/kg and the bioavailability [5] was 21%.

In the case of `O=c1c2sc(-c3ccc(Cl)cc3)cc2ncn1-c1ccc2cc(CO)ccc2c1`, the IC50 [1] is reported as 31.6 nM.

In the case of `O=c1c2sc(-c3ccc(Cl)cc3)cc2ncn1-c1ccc2sc(CN3CCC(c4ccccc4)CC3)cc2c1`, the pKa [6] is reported as 7.91, the Vd [2] is reported as 0.6 L/kg and the IC50 [1] is reported as 5.7 nM. The half-life [3] was 5.9 h, the clearance [4] was 2.9 mL/min/kg and the bioavailability [5] was 27.9%.

With `O=c1c2sc(-c3ccc(Cl)cc3)cc2ncn1-c1ccc2ccccc2c1` the IC50 [1] was over 10000 nM.

`COC[C@H]1CCCN1Cc1cc2cc(-n3cnc4cc(-c5ccc(Cl)cc5)sc4c3=O)ccc2n1C` gave an IC50 [1] of 1.4 nM.

Work on `Cn1c(CN2CCCC2)cc2cc(-n3cnc4cc(-c5ccc(Cl)cc5)sc4c3=O)ccc21` yielded an IC50 [1] of 1.1 nM.

Compound `O=c1c2sc(-c3ccc(Cl)cc3)cc2ncn1-c1ccc2c(c1)CCC(CN1CCCCC1)=C2` has an IC50 [1] of 0.75 nM.

For `O=c1c2sc(-c3ccc(Cl)cc3)cc2ncn1-c1ccc2sc(CN3CC[C@@H](O)C3)cc2c1`, the Vd [2] was 3.6 L/kg, the IC50 [1] was 2.5 nM and the half-life [3] was 2.1 h. It also gave a clearance [4] of 30.8 mL/min/kg and a bioavailability [5] of 36.1%.

In the case of `O=c1c2sc(-c3ccc(Cl)cc3)cc2ncn1-c1ccc2sc(CN3CCCC3)cc2c1`, the IC50 [1] is reported as 0.91 nM.

With `COC[C@H]1CCCN1Cc1cc2cc(-n3cnc4cc(-c5ccc(Cl)cc5)sc4c3=O)ccc2o1` the IC50 [1] was 9.5 nM.

With `O=c1c2sc(-c3ccc(Cl)cc3)cc2ncn1-c1ccc2sc(CN3CCN(c4ccccc4)CC3)cc2c1` the IC50 [1] was 29 nM.

Compound `O=c1c2sc(-c3ccc(Cl)cc3)cc2ncn1-c1ccc2c(c1)CCC(CN1CCCC1)=C2` has a Vd [2] of 15.7 L/kg, an IC50 [1] of 0.87 nM and a half-life [3] of 11 h. The clearance [4] was 21.2 mL/min/kg and the bioavailability [5] was 57%.

With `O=c1c2sc(-c3ccc(Cl)cc3)cc2ncn1-c1ccc2sc(CN3CCOCC3)cc2c1` the IC50 [1] was 38 nM.

`CN(C)CC1=Cc2ccc(-n3cnc4cc(-c5ccc(Cl)cc5)sc4c3=O)cc2CC1` showed a Vd [2] of 16 L/kg, an IC50 [1] of 2.7 nM and a half-life [3] of 3 h. For the same compound, the clearance [4] was 80 mL/min/kg and the bioavailability [5] was 67%.

Compound `O=C(O)c1ccc2cc(-n3cnc4cc(-c5ccc(Cl)cc5)sc4c3=O)ccc2c1` has an IC50 [1] of over 10000 nM.

With `CN1CCN(Cc2cc3cc(-n4cnc5cc(-c6ccc(Cl)cc6)sc5c4=O)ccc3s2)CC1` the Vd [2] was 20.4 L/kg, the IC50 [1] was 5.7 nM and the half-life [3] was 9.1 h. The Activity [7] was 11.8%, the Activity [8] was 1.1% and the clearance [4] was 39 mL/min/kg. It also gave an Activity [9] of 3.2% and a bioavailability [5] of 66%.

With `O=c1c2sc(-c3ccc(Cl)cc3)cc2ncn1-c1ccc2sc(CN3CCCCC3)cc2c1` the pKa [6] was 8.29 and the IC50 [1] was 2 nM.

For `Cc1c(C(=O)NN2CCCCC2)nn(-c2ccc(Cl)cc2Cl)c1-c1ccc(Cl)cc1` [RIMONABANT], the Activity [7] was 8.4%.
